Experimental findings from ChEMBL document CHEMBL4837264, “Rational Design, Optimization, and Biological Evaluation of Novel MEK4 Inhibitors against Pancreatic Adenocarcinoma” (ACS Med Chem Lett, 2021) are described below.

Activity calls are given as the source filed them. The calls are words filed in the database; no cut-off is given here.

Data set [1] has as its target T1, Dual specificity mitogen-activated protein kinase kinase 5 (Homo sapiens) (UniProt Q13163).
T1 sequence (whole entry): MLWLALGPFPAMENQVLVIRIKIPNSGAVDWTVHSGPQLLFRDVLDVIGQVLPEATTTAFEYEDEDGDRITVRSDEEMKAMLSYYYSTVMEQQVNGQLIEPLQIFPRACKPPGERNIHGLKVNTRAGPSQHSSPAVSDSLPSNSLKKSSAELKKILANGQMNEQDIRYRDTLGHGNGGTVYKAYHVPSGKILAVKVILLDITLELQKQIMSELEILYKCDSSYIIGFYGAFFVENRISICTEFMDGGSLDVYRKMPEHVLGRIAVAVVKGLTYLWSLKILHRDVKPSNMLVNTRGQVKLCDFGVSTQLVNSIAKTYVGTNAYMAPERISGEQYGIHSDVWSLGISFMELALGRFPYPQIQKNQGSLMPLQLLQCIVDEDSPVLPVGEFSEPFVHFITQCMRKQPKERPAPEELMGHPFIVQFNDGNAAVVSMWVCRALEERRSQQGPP
The data set is described as follows: Inhibition of human wild type partial length MEK5 (L98 to P448 residues) expressed in mammalian expression system at 10 uM measured by Kinomescan assay. In outline: (§1)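 Kinome-wide binding scan on the scanEDGE DiscoverX platform, covering 97 kinases, each tested at a single compound concentration of 10 μM.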

The target in the next data set is Cytochrome P450 2D6 (Homo sapiens, UniProt P10635). In words: Inhibition of CYP2D6 (unknown origin). It is filed as ADME.
Data set [2] concerns the target T2, Dual specificity mitogen-activated protein kinase kinase 7 (Homo sapiens) (UniProt O14733).
T2 sequence (whole entry): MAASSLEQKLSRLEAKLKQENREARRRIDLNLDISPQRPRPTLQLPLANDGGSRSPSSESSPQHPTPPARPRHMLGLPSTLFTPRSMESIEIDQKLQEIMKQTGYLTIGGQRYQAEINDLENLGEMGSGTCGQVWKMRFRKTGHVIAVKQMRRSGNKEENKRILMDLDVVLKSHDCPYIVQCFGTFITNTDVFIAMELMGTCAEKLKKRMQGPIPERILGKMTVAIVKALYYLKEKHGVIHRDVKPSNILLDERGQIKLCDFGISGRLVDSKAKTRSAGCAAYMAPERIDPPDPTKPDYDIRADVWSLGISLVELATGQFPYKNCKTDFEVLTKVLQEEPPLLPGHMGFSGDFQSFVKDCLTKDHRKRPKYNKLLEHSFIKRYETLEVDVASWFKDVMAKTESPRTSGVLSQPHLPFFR
In words: Inhibition of human wild type full length MEK7 (M1 to R417 residues) expressed in mammalian expression system at 10 uM measured by Kinomescan assay.

The target of data set [3] is Serine/threonine-protein kinase B-raf (Homo sapiens) (UniProt P15056). In words: Inhibition of wild type partial length human BRAF (S429 to E741) expressed in mammalian expression system at 10 uM measured by Kinomescan assay. The essentials:
as §1

The target of data set [4] is T2, Dual specificity mitogen-activated protein kinase kinase 7 (Homo sapiens). The data set is described as follows: Inhibition of human MEK7 in human HEK293T cells assessed as decrease of MEK7 expression in presence of anisomycin at 100 uM measured after 5 hrs by Western blot assay. It counts as cell-based. In outline: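 HEK293T cells pretreated with anisomycin (3 μg/mL) for 45 min, then exposed to inhibitor (100 μM) for 5 h. MEK7 levels were read by Western blot with HSP90 as loading control. Blots are representative of at least three biological replicates.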
A general note: Immunoblotting shows a protein as a band on a membrane.

The target of a further data set is Cytochrome P450 2C9 (Homo sapiens, UniProt P11712). The data set is described as follows: Inhibition of CYP2C9 (unknown origin). It is filed as ADME.
Data set [5] addresses Dual specificity mitogen-activated protein kinase kinase 1 (Homo sapiens) (UniProt Q02750). In words: Inhibition of human MEK1 in human HPAF-II cells assessed as decrease of p42/44 MAPK phosphorylation in presence of U0126 at 10 uM measured after 5 hrs by Westren blot assay. It counts as cell-based. The essentials:
(§2)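 CD18 or MiaPaCa2 cells pretreated with U0126 (1 or 5 μM) for 1 h, then MEK4 inhibitor (10 μM) added for 5 h. Phospho- and total p42/44 MAPK detected by Western blot with HSP90 as loading control. Blots representative of at least three biological replicates.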

The target of data set [6] is T3, Dual specificity mitogen-activated protein kinase kinase 6 (Homo sapiens) (UniProt P52564).
T3 sequence (whole entry): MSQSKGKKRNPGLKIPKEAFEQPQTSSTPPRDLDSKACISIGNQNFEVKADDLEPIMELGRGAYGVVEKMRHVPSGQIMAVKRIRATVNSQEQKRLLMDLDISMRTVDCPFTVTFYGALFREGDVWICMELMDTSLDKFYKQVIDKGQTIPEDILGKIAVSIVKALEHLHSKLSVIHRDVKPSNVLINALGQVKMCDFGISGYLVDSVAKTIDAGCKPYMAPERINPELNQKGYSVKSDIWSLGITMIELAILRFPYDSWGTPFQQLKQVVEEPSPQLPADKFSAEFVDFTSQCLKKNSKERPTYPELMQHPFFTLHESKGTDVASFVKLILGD
The data set is described as follows: Inhibition of human wild type partial length MEK6 (K36 to D344 residues) expressed in bacterial expression system at 10 uM measured by Kinomescan assay. The essentials:
as §1

In data set [7] the target is T3, Dual specificity mitogen-activated protein kinase kinase 6 (Homo sapiens). The data set is described as follows: Inhibition of human wild type partial length MEK6 (K36 to D344 residues) expressed in bacterial expression system at 1 uM measured by Kinomescan assay.
Data set [8] concerns the target Mitogen-activated protein kinase 9 (Homo sapiens) (UniProt P45984). The data set is described as follows: Inhibition of wild type full length human JNK2 (M1 to Q382 residues) expressed in mammalian expression system at 10 uM measured by Kinomescan assay. The essentials:
as §1

The target of data set [9] is Mitogen-activated protein kinase 8 (Homo sapiens) (UniProt P45983). The data set is described as follows: Inhibition of wild type full length human JNK1 (M1 to Q384 residues) expressed in mammalian expression system at 10 uM measured by Kinomescan assay. The essentials: as §1
Data set [10] deals with Mitogen-activated protein kinase 10 (Homo sapiens) (UniProt P53779). In words: Inhibition of wild type partial length human JNK3 (V28 to Q422 residues) expressed in mammalian expression system at 10 uM measured by Kinomescan assay. The essentials:
as §1

For data set [11], the target named is Dual specificity mitogen-activated protein kinase kinase 2 (Homo sapiens) (UniProt P36507). The data set is described as follows: Inhibition of human MEK2 in human MIA PaCa-2 cells assessed as decrease of p42/44 MAPK phosphorylation in presence of U0126 at 10 uM measured after 5 hrs by Westren blot assay. It counts as cell-based. The essentials: as §2
In another data set the target is Cytochrome P450 3A5 (Homo sapiens, UniProt P20815). The data set is described as follows: Inhibition of CYP3A5 (unknown origin). It counts as ADME.
The target of the next data set is Cytochrome P450 2C19 (Homo sapiens, UniProt P33261). In words: Inhibition of CYP2C19 (unknown origin). It is filed as ADME.
For data set [12], the target named is T3, Dual specificity mitogen-activated protein kinase kinase 6 (Homo sapiens). In words: Inhibition of human MEK6 in human HEK293T cells assessed as inhibition of anisomycin-induced p38 MAPK phosphorylation at 100 uM measured after 5 hrs by Western blot assay. It is filed as cell-based. The essentials: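 HEK293T cells pretreated with anisomycin (3 μg/mL) for 45 min, then given inhibitor (100 μM) for 5 h. Phospho- and total p42/44 MAPK and p38 MAPK, plus MEK7, detected by Western blot with HSP90 as loading control. Blots representative of at least three biological replicates.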

Cytochrome P450 3A5, sequence (P20815 whole entry): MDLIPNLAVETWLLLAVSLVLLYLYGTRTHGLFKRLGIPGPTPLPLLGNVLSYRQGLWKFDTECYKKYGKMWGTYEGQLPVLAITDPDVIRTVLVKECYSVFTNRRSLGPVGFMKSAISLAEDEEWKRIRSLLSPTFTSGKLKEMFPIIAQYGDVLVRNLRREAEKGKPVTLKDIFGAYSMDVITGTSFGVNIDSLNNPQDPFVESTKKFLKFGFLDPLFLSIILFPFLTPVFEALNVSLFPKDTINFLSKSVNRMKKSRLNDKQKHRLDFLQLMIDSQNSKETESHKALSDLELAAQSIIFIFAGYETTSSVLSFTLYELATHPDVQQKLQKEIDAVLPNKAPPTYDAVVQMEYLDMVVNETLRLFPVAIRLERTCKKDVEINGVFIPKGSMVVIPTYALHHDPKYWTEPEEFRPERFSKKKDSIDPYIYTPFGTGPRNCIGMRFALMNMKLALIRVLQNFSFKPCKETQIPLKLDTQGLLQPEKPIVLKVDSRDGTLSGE
Cytochrome P450 2C9, sequence (P11712 whole entry): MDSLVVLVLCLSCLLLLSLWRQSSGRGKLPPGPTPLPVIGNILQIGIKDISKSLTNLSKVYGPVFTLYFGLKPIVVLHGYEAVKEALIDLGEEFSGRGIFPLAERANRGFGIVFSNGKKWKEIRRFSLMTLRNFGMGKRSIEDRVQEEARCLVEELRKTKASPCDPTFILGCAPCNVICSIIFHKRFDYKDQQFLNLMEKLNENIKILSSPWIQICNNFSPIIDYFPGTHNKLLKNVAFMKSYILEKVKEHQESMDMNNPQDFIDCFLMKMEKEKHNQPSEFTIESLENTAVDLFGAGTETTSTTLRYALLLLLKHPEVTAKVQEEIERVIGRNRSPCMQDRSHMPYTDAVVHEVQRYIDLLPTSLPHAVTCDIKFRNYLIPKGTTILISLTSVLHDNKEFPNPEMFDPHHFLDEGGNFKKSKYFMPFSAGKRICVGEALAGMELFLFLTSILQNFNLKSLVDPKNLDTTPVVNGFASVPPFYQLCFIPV
Dual specificity mitogen-activated protein kinase kinase 1 (Homo sapiens), sequence (Q02750 whole entry): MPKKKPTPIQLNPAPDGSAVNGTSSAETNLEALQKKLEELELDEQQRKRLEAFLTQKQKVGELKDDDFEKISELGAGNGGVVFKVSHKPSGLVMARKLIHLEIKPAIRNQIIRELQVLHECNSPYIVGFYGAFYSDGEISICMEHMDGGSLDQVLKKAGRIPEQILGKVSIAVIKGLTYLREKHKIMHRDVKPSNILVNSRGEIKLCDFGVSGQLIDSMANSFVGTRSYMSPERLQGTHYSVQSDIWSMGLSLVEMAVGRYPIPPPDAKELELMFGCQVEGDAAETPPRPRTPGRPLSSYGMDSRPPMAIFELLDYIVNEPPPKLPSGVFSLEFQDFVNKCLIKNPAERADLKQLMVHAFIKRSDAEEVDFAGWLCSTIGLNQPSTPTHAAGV
Cytochrome P450 2C19, sequence (P33261 whole entry): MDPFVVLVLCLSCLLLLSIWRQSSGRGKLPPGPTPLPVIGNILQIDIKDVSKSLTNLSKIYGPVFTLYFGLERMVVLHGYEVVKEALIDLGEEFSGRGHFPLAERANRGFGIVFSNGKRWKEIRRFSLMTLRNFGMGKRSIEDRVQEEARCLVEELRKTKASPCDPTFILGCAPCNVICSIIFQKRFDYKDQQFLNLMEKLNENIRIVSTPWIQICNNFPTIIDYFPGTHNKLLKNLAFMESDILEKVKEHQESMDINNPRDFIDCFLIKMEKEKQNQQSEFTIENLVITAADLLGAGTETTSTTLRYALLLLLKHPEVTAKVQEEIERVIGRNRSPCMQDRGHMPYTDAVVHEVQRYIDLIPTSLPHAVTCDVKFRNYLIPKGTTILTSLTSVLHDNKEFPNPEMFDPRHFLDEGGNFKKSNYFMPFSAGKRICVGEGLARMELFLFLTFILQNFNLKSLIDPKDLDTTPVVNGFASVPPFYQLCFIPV
Dual specificity mitogen-activated protein kinase kinase 2 (Homo sapiens), sequence (P36507 whole entry): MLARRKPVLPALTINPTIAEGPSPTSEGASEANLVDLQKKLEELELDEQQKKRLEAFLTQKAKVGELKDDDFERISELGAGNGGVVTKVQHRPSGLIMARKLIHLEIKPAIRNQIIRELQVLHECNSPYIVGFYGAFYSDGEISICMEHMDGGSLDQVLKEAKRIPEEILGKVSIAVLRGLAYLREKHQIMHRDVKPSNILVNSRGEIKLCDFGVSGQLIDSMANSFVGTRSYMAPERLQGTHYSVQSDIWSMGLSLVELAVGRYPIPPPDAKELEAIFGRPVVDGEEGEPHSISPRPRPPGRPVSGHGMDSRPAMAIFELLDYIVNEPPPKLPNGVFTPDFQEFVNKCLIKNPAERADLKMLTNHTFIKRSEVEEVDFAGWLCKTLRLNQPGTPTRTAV
Cytochrome P450 2D6, sequence (P10635 whole entry): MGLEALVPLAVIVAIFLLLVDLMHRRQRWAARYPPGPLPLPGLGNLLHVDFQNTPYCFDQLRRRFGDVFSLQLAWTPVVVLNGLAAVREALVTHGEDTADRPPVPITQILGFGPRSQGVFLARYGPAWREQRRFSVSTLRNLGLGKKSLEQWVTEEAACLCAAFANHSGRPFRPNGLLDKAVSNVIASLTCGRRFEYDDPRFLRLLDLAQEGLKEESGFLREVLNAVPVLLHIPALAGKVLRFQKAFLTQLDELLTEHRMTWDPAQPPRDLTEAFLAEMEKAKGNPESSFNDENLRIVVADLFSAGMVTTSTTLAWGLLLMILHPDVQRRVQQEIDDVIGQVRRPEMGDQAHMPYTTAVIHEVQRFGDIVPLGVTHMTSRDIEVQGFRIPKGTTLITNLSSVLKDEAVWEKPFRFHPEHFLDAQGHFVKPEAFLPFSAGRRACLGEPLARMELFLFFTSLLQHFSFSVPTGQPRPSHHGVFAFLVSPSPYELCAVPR
Mitogen-activated protein kinase 9 (Homo sapiens), sequence (P45984 whole entry, looked up, the tested form may be a part): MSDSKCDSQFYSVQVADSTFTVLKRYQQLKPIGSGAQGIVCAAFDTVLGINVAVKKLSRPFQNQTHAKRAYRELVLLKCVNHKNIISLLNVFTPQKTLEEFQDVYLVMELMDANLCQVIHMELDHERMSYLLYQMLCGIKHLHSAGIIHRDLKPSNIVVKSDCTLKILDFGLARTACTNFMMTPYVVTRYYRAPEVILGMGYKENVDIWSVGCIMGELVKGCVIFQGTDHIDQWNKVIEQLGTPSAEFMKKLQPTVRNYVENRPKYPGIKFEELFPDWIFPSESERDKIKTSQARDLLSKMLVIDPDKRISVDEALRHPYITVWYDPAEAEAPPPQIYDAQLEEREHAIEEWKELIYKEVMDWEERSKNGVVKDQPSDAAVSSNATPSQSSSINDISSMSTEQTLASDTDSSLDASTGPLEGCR
Mitogen-activated protein kinase 8 (Homo sapiens), sequence (P45983 whole entry, the tested form may be a part): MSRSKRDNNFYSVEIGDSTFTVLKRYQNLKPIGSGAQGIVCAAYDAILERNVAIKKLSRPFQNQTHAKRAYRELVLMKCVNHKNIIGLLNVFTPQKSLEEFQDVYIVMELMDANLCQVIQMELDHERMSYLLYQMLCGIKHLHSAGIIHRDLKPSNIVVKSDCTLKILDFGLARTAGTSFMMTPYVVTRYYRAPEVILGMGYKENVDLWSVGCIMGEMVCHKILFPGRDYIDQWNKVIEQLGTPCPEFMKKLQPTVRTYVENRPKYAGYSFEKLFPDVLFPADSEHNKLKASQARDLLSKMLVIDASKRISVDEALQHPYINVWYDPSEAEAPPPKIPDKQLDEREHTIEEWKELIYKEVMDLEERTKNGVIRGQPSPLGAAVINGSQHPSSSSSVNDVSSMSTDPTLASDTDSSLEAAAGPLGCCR
Mitogen-activated protein kinase 10 (Homo sapiens), sequence (P53779 whole entry, the tested form may be a part): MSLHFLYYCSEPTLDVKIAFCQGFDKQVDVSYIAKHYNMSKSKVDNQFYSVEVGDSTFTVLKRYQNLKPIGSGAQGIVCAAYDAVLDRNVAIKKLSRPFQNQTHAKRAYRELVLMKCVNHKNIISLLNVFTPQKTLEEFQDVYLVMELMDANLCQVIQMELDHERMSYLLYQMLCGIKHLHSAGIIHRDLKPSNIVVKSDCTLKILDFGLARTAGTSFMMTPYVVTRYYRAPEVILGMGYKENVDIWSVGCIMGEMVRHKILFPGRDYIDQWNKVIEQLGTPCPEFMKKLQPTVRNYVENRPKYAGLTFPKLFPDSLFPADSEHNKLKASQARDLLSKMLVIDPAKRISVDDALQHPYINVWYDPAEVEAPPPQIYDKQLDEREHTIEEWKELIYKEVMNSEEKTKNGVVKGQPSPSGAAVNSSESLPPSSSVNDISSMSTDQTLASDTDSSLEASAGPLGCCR
Serine/threonine-protein kinase B-raf (Homo sapiens), sequence (P15056 whole entry): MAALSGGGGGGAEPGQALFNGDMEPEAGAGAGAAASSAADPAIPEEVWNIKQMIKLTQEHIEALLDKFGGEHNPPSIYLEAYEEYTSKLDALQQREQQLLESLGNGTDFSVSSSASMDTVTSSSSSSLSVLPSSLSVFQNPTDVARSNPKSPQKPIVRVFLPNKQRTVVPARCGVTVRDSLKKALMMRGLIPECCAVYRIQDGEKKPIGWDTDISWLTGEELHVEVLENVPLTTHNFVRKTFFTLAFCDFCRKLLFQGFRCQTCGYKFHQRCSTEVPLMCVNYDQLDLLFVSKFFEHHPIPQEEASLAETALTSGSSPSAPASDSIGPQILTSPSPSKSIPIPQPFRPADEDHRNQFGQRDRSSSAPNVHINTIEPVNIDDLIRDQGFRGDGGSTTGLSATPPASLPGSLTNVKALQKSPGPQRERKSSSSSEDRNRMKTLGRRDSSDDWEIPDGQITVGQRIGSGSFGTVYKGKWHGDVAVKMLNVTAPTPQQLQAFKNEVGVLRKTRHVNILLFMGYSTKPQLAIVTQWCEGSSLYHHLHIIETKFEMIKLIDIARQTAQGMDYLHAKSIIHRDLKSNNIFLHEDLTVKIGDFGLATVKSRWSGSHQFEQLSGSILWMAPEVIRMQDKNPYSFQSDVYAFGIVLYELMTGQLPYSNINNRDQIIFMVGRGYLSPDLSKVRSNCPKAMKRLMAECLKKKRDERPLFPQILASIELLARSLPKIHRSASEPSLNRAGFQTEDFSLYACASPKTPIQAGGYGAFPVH

Broadly, the inhibition is the percentage by which the read-out fell short of the control. Turning to `NC(=O)c1ccc(NS(=O)(=O)c2cccc(-c3n[nH]c4cc(F)ccc34)c2)cc1`, the inhibition in [1] worked out at 99%; in [2] it was 99%; in data set [6], 97%; in data set [7], 48%. The “inhibition (INH)” value on Cytochrome P450 2D6 is recorded as “Active”; against Cytochrome P450 2C9 it was “Active”; at Cytochrome P450 3A5, “Not Active”; against Cytochrome P450 2C19, “Active”. For the same compound, the inhibition result in [3], in data set [4] and in data set [12] was “inactive” throughout. The inhibition result in data set [5], in [8], in data set [9], in [10] and in [11] was “Active” in each case.
Turning to `NS(=O)(=O)c1ccc(-c2n[nH]c3cc(F)ccc23)cc1`, the inhibition in data set [1] was 76%; in [2], 79%; in data set [6] it was 50%; in data set [7], 12%. For the same compound, the “inhibition (INH)” value is “Not Active” against Cytochrome P450 2D6, “Not Active” against Cytochrome P450 2C9, “Not Active” at Cytochrome P450 3A5 and “Active” against Cytochrome P450 2C19. The inhibition entry in data set [4] and in [12] was “inactive” each time. Besides, the inhibition result in data set [5] and in [11] was “Active” each time.
